Reference: ChEMBL document CHEMBL4038284, “Synthesis of novel quinoline-based 4,5-dihydro-1H-pyrazoles as potential anticancer, antifungal, antibacterial and antiprotozoal agents” (Eur J Med Chem, 2017)
Activity calls are given as the source filed them. The rule behind the calls is not given here.

Legend:
OVCAR-8 = test: Growth inhibition of human OVCAR8 cells at 10 uM incubated for 48 hrs by sulforhodamine B assay; format: functional, cell-based
Summary of the method: (§1)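 NCI 60-line panel, single 10 μM dose. Cells were grown in RPMI-1640 with 5% FBS and 2 mM L-glutamine and pre-incubated 24 h before compound addition (DMSO stock). Exposure was 48 h at 37 °C, 5% CO2. Cells were fixed with cold TCA (10% final), stained with 0.4% SRB, bound dye dissolved in 10 mM Tris base, A515 read. Growth was taken relative to time-zero and untreated control plates.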

PC-3 = test: Growth inhibition of human PC3 cells at 10 uM incubated for 48 hrs by sulforhodamine B assay; format: functional, cell-based; summary of the method: as §1
A498 = test: Growth inhibition of human A498 cells at 10 uM incubated for 48 hrs by sulforhodamine B assay; format: functional, cell-based
Summary of the method: (§2)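 NCI 60-cell-line screen at a single 10 µM dose. Cells in RPMI-1640 with 5% FBS and 2 mM L-glutamine, pre-incubated 24 h, then treated for 48 h at 37 °C. TCA fixation, sulforhodamine B staining, absorbance at 515 nm. Percentage growth calculated against time-zero and untreated controls.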

RXF 393 = test: Growth inhibition of human RXF393 cells at 10 uM incubated for 48 hrs by sulforhodamine B assay; format: functional, cell-based; summary of the method: as §1
NCI-H460 = test: Growth inhibition of human NCI-H460 cells at 10 uM incubated for 48 hrs by sulforhodamine B assay; format: functional, cell-based; summary of the method: as §1
UO-31 = test: Growth inhibition of human UO31 cells at 10 uM incubated for 48 hrs by sulforhodamine B assay; format: functional, cell-based
Summary of the method: (§3)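 NCI-60 single-dose screen at 10 µM for 48 h. Cells were grown in RPMI-1640 with 5% FBS and 2 mM L-glutamine and preincubated 24 h before compound. Time-zero plates were TCA-fixed at compound addition. After exposure, cells were TCA-fixed, stained with SRB and read at 515 nm. Percentage growth was calculated against time-zero and untreated-control absorbances.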

Cryptococcus neoformans [1] = test: Growth inhibition of Cryptococcus neoformans ATCC 32264 at 3.4 ug/ml incubated for 48 hrs under dark condition by broth microdilution method relative to control; format: functional; details: ATCC 32264, 48 h, read-out: GI
M14 = test: Growth inhibition of human M14 cells at 10 uM incubated for 48 hrs by sulforhodamine B assay; format: functional, cell-based; summary of the method: as §1
DU-145 = test: Growth inhibition of human DU145 cells at 10 uM incubated for 48 hrs by sulforhodamine B assay; format: functional, cell-based; summary of the method: as §2
Cryptococcus neoformans [2] = test: Growth inhibition of Cryptococcus neoformans ATCC 32264 at 15.62 ug/ml incubated for 48 hrs under dark condition by broth microdilution method relative to control; format: functional; details: ATCC 32264, 48 h, read-out: GI
Summary of the method: (§4)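 CLSI M27-A3 broth microdilution in RPMI-1640, DMSO ≤1%. Inoculum 1-5 × 10^3 CFU/mL. Incubated 48 h at 30 °C, dark. % inhibition = 100 − (OD405 test − sterility control)/(OD405 growth control − sterility control), with growth and sterility control wells. Triplicate.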

Staphylococcus aureus [3] = test: Antibacterial activity against vancomycin-intermediate Staphylococcus aureus after 24 hrs by resazurin dye based microdilution assay; format: functional
Summary of the method: (§5)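 MIC taken as the lowest concentration giving visible inhibition and/or by resazurin (1 mg/mL). Gentamicin was the control. Run in duplicate, repeated at least three times.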

NCI-H322M = test: Growth inhibition of human NCI-H322M cells at 10 uM incubated for 48 hrs by sulforhodamine B assay; format: functional, cell-based; summary of the method: as §1
HCT-15 = test: Growth inhibition of human HCT15 cells at 10 uM incubated for 48 hrs by sulforhodamine B assay; format: functional, cell-based; summary of the method: as §2
Candida albicans [4] = test: Growth inhibition of Candida albicans ATCC 10231 at 7.8 ug/ml incubated for 48 hrs under dark condition by broth microdilution method relative to control; format: functional; details: ATCC 10231, 48 h, read-out: GI; summary of the method: as §4
SW-620 = test: Growth inhibition of human SW620 cells at 10 uM incubated for 48 hrs by sulforhodamine B assay; format: functional, cell-based; summary of the method: as §3
Klebsiella pneumoniae = test: Antibacterial activity against ESBL positive Klebsiella pneumoniae ATCC 700603 after 24 hrs by resazurin dye based microdilution assay; format: functional; details: Klebsiella pneumoniae, 700603, 24 h; summary of the method: as §5
Staphylococcus aureus [5] = test: Antibacterial activity against methicillin-sensitive Staphylococcus aureus ATCC 25923 after 24 hrs by resazurin dye based microdilution assay; format: functional; details: ATCC 25923, 24 h; summary of the method: as §5
UACC-257 = test: Growth inhibition of human UACC257 cells at 10 uM incubated for 48 hrs by sulforhodamine B assay; format: functional, cell-based; summary of the method: as §3
HOP-92 = test: Growth inhibition of human HOP92 cells at 10 uM incubated for 48 hrs by sulforhodamine B assay; format: functional, cell-based; summary of the method: as §1
SR = test: Growth inhibition of human SR cells at 10 uM incubated for 48 hrs by sulforhodamine B assay; format: functional, cell-based; summary of the method: as §3
OVCAR-4 = test: Growth inhibition of human OVCAR4 cells at 10 uM incubated for 48 hrs by sulforhodamine B assay; format: functional, cell-based; summary of the method: as §1
IGROV-1 = test: Growth inhibition of human IGROV1 cells at 10 uM incubated for 48 hrs by sulforhodamine B assay; format: functional, cell-based; summary of the method: as §1
HT-29 = test: Growth inhibition of human HT-29 cells at 10 uM incubated for 48 hrs by sulforhodamine B assay; format: functional, cell-based; summary of the method: as §1
NCI-H226 = test: Growth inhibition of human NCI-H226 cells at 10 uM incubated for 48 hrs by sulforhodamine B assay; format: functional, cell-based; summary of the method: as §1
Cryptococcus neoformans [6] = test: Growth inhibition of Cryptococcus neoformans ATCC 32264 at 250 ug/ml incubated for 48 hrs under dark condition by broth microdilution method relative to control; format: functional; details: ATCC 32264, 48 h, read-out: GI; summary of the method: as §4
SK-OV-3 = test: Growth inhibition of human SKOV3 cells at 10 uM incubated for 48 hrs by sulforhodamine B assay; format: functional, cell-based; summary of the method: as §3
HCC 2998 = test: Growth inhibition of human HCC2998 cells at 10 uM incubated for 48 hrs by sulforhodamine B assay; format: functional, cell-based; summary of the method: as §2
A549 = test: Growth inhibition of human A549/ATCC cells at 10 uM incubated for 48 hrs by sulforhodamine B assay; format: functional, cell-based; summary of the method: as §2
Candida albicans [7] = test: Growth inhibition of Candida albicans ATCC 10231 at 62.5 ug/ml incubated for 48 hrs under dark condition by broth microdilution method relative to control; format: functional; details: ATCC 10231, 48 h, read-out: GI; summary of the method: as §4
EKVX = test: Growth inhibition of human EKVX cells at 10 uM incubated for 48 hrs by sulforhodamine B assay; format: functional, cell-based; summary of the method: as §2
HCT-116 = test: Growth inhibition of human HCT116 cells at 10 uM incubated for 48 hrs by sulforhodamine B assay; format: functional, cell-based; summary of the method: as §2
MDA-MB-468 = test: Growth inhibition of human MDA-MB-468 cells at 10 uM incubated for 48 hrs by sulforhodamine B assay; format: functional, cell-based; summary of the method: as §1
Hs-578T = test: Growth inhibition of human Hs578T cells at 10 uM incubated for 48 hrs by sulforhodamine B assay; format: functional, cell-based; summary of the method: as §1
Cryptococcus neoformans [8] = test: Growth inhibition of Cryptococcus neoformans ATCC 32264 at 31.25 ug/ml incubated for 48 hrs under dark condition by broth microdilution method relative to control; format: functional; details: ATCC 32264, 48 h, read-out: GI; summary of the method: as §4
Candida albicans [9] = test: Growth inhibition of Candida albicans ATCC 10231 at 125 ug/ml incubated for 48 hrs under dark condition by broth microdilution method relative to control; format: functional; details: ATCC 10231, 48 h, read-out: GI; summary of the method: as §4

Row | SMILES | growth inhibition (GI) (OVCAR-8) | growth inhibition (GI) (PC-3) | growth inhibition (GI) (A498) | growth inhibition (GI) (RXF 393) | growth inhibition (GI) (NCI-H460) | growth inhibition (GI) (UO-31) | inhibition of growth at 3.4 µg/mL (Cryptococcus neoformans [1]) [%] | growth inhibition (GI) (M14) | growth inhibition (GI) (DU-145) | inhibition of growth at 15.62 µg/mL (Cryptococcus neoformans [2]) [%] | MIC (Staphylococcus aureus [3]) [µg/mL] | growth inhibition (GI) (NCI-H322M) | growth inhibition (GI) (HCT-15) | inhibition of growth at 7.8 µg/mL (Candida albicans [4]) [%] | growth inhibition (GI) (SW-620) | MIC (Klebsiella pneumoniae) [µg/mL] | MIC (Staphylococcus aureus [5]) [µg/mL] | growth inhibition (GI) (UACC-257) | growth inhibition (GI) (HOP-92) | growth inhibition (GI) (SR) | other results
1 | COc1ccc(C2=NN(C=O)C(c3cccc(Nc4ccnc5cc(Cl)ccc45)c3)C2)cc1 (stereo not given) | Active | Active | Active | Active | Active | Active | 4.06 | Active | Active | 23.6 | > 1000 | Active | Active | 7.43 | Active | > 1000 | > 1000 | Active | Active | Active | growth inhibition (GI) (OVCAR-4): Active; growth inhibition (GI) (IGROV-1): Active; growth inhibition (GI) (HT-29): Active; growth inhibition (GI) (NCI-H226): Active; inhibition of growth at 250 µg/mL (Cryptococcus neoformans [6]): 55.4%; growth inhibition (GI) (SK-OV-3): Active; growth inhibition (GI) (HCC 2998): Active; growth inhibition (GI) (A549): Active; inhibition of growth at 62.5 µg/mL (Candida albicans [7]): 20.1%; growth inhibition (GI) (EKVX): Active; growth inhibition (GI) (HCT-116): Active; growth inhibition (GI) (MDA-MB-468): Active; growth inhibition (GI) (Hs-578T): Active; inhibition of growth at 31.25 µg/mL (Cryptococcus neoformans [8]): 29.1%; inhibition of growth at 125 µg/mL (Candida albicans [9]): 28%
2 | COc1cc(C(=O)/C=C/c2cccc(Nc3ccnc4cc(Cl)ccc34)c2)cc(OC)c1OC | Active | Active | Active | Active | Active | Active | 0 | Active | Active | 0 | > 1000 | Active | Active | 2.51 | Active | > 1000 | > 1000 | Active | Active | Active | growth inhibition (GI) (OVCAR-4): Active; growth inhibition (GI) (IGROV-1): Active; growth inhibition (GI) (HT-29): Active; growth inhibition (GI) (NCI-H226): Active; inhibition of growth at 250 µg/mL (Cryptococcus neoformans [6]): 7.12%; growth inhibition (GI) (SK-OV-3): Active; growth inhibition (GI) (HCC 2998): Active; growth inhibition (GI) (A549): Active; inhibition of growth at 62.5 µg/mL (Candida albicans [7]): 7.6%; growth inhibition (GI) (EKVX): Active; growth inhibition (GI) (HCT-116): Active; growth inhibition (GI) (MDA-MB-468): Active; growth inhibition (GI) (Hs-578T): Active; inhibition of growth at 31.25 µg/mL (Cryptococcus neoformans [8]): 3.63%; inhibition of growth at 125 µg/mL (Candida albicans [9]): 10.7%
